For orientation: EC50 means the concentration needed to bring the measured effect to its halfway point. Usually EC90 stands for the concentration at which the effect reaches the 90% level. The pIC50 is −log10 of the IC50, conventionally taken in molar units. Read a high pIC50 as a low IC50. Broadly, the IC50 is the concentration needed to halve the response being measured.

Series [1] concerns the target Beta-2 adrenergic receptor (Homo sapiens, UniProt P07550). Put plainly: Agonist activity at human beta2 adrenoceptor transfected in CHO cells assessed as cyclic AMP accumulation after 45 mins by fluorescence polarization assay. Type of series: functional, cell-based. In general terms: Fluorescence polarisation rises when a labelled molecule tumbles more slowly, as on binding a larger partner.

A further series has as its system L5178Y. Kind of series: Genotoxicity against mouse L5178Y cells. It counts as toxicity, cell-based. The method in brief:
(§1)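 Acetate and 4-biphenylsulfonate salts screened in Ames and mouse lymphoma L5178Y assays, with and without a rat liver metabolic activation system.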

The next series concerns Salmonella typhimurium. Put plainly: Genotoxicity in Salmonella typhimurium by Ames assay in presence of rat liver metabolic activation system. It counts as toxicity, organism-based. As to conditions: salmonella enterica subsp. enterica serovar typhimurium. Summed up: as §1
Series [2] has as its system Cavia porcellus. Kind of series: Bronchodilatory activity in guinea pig assessed as duration of action of inhibition of histamine-induced bronchoconstriction at 10 times EC90 administered via nebulization 2 mins prior to histamine challenge. It counts as functional. The method in brief: (§2)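 Conscious guinea pigs, n = 24 per group, given test agonist as a nebulized solution in dimethylacetamide–saline vehicle (2 min nebulization) before histamine (10 mM, nebulized 1.3 min) in a whole-body plethysmograph. PenH recorded for 15 min as index of airway obstruction. Dose expressed as nebulizer concentration; duration taken as time to 50% recovery.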

For series [3], the system named is Cavia porcellus. Put plainly: Bronchodilatory activity in guinea pig assessed as inhibition of histamine-induced bronchoconstriction administered via nebulization 2 mins prior to histamine challenge. It counts as functional. The method in brief: as §2
Series [4] can be described thus: Binding affinity to guinea pig sigma receptor. On the set-up: species or system Cavia porcellus.
Series [5] has as its system Hepatocyte. Kind of series: Drug metabolism in human hepatocytes assessed as metabolite M11 formation at 12.5 uM after 2 hrs by LC-MS/MS analysis. Type of series: ADME, cell-based. Summed up:
(§3)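 Human hepatocytes incubated with substrate at 12.5 μM for 2 h. Products characterized by LC–MS/MS on a C18 column, 5–95% acetonitrile gradient in water with 0.1% formic acid over 8 min. Metabolites numbered by elution order. Abundance is semiquantitative from peak heights (low/medium/high), assuming equal analyte response.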

Series [6] has as its system Hepatocyte. Kind of series: Drug metabolism in human hepatocytes assessed as metabolite M10 formation at 12.5 uM after 2 hrs by LC-MS/MS analysis. Type of series: ADME, cell-based. The method in brief:
as §3

Series [7] has as its system Hepatocyte. Kind of series: Drug metabolism in human hepatocytes assessed as metabolite M7 formation at 12.5 uM after 2 hrs by LC-MS/MS analysis. It counts as ADME, cell-based. The method in brief: as §3
Series [8] relates to Hepatocyte. Kind of series: Drug metabolism in human hepatocytes assessed as metabolite M15 formation at 12.5 uM after 2 hrs by LC-MS/MS analysis. Type of series: ADME, cell-based. The method in brief:
as §3

The next series deals with Liver microsome. Put plainly: Clearance in dog liver microsomes. Type of series: ADME, Canis lupus familiaris. The method in brief:
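Compound incubated with liver microsomes; in vitro metabolic clearance expressed as (mL/min)/g liver.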
(Microsomes from liver hold many membrane-bound enzymes, among them those of drug oxidation.)

Series [9] can be described thus: Plasma protein binding in guinea pig. It counts as ADME, cell-free, Cavia porcellus. Conditions: read-out: PPB (converted); call rule not given here.
Series [10] deals with T1, Cytochrome P450 3A4 (Homo sapiens, UniProt P08684). Put plainly: Inhibition of human CYP3A4 expressed in Escherichia coli using 7-benzyloxyquinoline as substrate. Type of series: ADME. Summed up: (§4)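 Human CYP isoforms expressed in E. coli; IC50 from n = 3. Probe substrates diethoxyfluorescein and 7-benzyloxyquinoline are stated for CYP3A4.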
Series [11] addresses T1, Cytochrome P450 3A4. Put plainly: Inhibition of human CYP3A4 expressed in Escherichia coli using diethoxyfluorescein as substrate. Type of series: ADME. The method in brief:
as §4

The target in a further series is Cytochrome P450 2C19 (Homo sapiens, UniProt P33261). Kind of series: Inhibition of human CYP2C19 expressed in Escherichia coli. It counts as ADME. The method in brief:
as §4

In another series the target is T2, Cytochrome P450 1A2 (Homo sapiens, UniProt P05177).
T2 sequence (P05177 whole entry): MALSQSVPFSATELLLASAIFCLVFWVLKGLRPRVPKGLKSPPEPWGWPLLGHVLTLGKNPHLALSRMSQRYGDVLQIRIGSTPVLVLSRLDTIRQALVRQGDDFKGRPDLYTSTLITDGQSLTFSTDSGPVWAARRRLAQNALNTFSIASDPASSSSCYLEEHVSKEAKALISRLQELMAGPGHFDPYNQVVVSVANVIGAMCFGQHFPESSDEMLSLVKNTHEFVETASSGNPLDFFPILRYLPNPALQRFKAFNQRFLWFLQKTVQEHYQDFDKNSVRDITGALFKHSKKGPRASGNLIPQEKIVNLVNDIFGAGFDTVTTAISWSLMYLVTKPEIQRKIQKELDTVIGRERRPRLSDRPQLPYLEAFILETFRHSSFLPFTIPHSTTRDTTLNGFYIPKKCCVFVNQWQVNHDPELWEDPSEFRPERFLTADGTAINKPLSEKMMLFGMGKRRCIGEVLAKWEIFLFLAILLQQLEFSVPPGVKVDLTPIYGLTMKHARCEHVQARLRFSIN
Put plainly: Inhibition of human CYP1A2 expressed in Escherichia coli. It counts as ADME. Summed up: as §4

Series [12] in a line: Volume of distribution at steady state in beagle dog at 0.05 mg/kg, iv up to 8 hrs by LC-MS/MS analysis. On the set-up: dose 0.05 mg/kg, route intravenous. As to conditions: in vivo, read-out: Vdss. Type of series: ADME, organism-based, Canis lupus familiaris. The method in brief:
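Beagle dogs dosed 0.05 mg/kg intravenously; plasma collected at various time points up to 8 h postdose.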

T1 sequence (P08684 whole entry, canonical isoform): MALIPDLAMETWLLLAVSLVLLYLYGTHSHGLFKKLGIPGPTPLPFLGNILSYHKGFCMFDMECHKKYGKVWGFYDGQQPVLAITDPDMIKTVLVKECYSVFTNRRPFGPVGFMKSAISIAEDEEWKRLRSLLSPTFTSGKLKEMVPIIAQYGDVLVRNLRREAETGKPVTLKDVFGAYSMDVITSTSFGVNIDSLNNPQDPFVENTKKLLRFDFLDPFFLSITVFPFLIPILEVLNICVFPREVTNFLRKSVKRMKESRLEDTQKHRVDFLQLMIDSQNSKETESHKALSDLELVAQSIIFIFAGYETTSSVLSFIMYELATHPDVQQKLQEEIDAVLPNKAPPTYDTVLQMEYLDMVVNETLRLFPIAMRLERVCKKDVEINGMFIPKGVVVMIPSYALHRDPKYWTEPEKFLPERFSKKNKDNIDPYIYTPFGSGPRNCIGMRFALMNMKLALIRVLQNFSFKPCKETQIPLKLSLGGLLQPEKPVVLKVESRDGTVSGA
Cytochrome P450 2C19, sequence (P33261 whole entry): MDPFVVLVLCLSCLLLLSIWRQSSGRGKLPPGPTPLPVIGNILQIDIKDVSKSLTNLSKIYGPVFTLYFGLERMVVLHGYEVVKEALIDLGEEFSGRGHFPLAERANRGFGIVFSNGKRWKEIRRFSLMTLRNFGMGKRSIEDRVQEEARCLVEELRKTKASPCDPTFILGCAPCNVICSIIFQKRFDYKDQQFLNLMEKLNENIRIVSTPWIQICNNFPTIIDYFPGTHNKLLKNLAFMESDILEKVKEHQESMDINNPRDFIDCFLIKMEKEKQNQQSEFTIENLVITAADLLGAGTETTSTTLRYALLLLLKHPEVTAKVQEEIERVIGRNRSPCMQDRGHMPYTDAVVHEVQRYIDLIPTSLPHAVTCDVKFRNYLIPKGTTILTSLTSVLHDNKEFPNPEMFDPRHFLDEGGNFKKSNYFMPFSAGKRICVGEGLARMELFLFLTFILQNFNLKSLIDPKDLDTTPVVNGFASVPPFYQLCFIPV
Beta-2 adrenergic receptor, sequence (P07550 whole entry): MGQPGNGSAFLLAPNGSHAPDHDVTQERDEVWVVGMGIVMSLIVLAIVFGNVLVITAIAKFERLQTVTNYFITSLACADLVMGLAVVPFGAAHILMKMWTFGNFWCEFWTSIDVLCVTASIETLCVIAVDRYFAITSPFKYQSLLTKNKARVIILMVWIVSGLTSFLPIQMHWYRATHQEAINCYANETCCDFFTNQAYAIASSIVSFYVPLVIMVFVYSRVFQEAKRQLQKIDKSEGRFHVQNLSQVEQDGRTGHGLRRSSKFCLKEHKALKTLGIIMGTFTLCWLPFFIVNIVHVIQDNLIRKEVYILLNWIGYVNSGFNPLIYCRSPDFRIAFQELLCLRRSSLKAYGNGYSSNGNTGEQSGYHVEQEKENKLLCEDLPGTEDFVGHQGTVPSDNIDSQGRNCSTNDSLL

Consider `CC(=O)O.O=S(=O)(c1cccc(CCCCOCCCCCCNC[C@H](O)c2ccc(O)c(CO)c2)c1)C1CCCC1`, for which the half-maximal effective concentration (EC50) in series [1] is 0.002 µM. The Activity entry in the series with L5178Y and in the series on Salmonella typhimurium was “Non-toxic” throughout. In addition, in the series with Cavia porcellus [2], the Time was more than 24 h. The concentration for an effect of 90% (EC90) in the series on Cavia porcellus [3] was determined as 10 µM. In addition, the pIC50 in [4] was 6.8. Further, the Drug metabolism result in the series with Hepatocyte [5], with Hepatocyte [6], with Hepatocyte [7] and in the series with Hepatocyte [8] was “Active” throughout. The CLH in the series with Liver microsome was determined as 5 mL/min/g. Further, the fraction unbound in series [9] is 0.03. Further, the IC50 was 3.8 µM at Cytochrome P450 3A4 [10], 1.6 µM against Cytochrome P450 3A4 [11], more than 10 µM against Cytochrome P450 2C19 and more than 100 µM on Cytochrome P450 1A2. Besides, the Vd in series [12] came out at 0.1 L/kg.

These data come from ChEMBL document CHEMBL3124822, “Discovery of a rapidly metabolized, long-acting β(2) adrenergic receptor agonist with a short onset time incorporating a sulfone group suitable for once-daily dosing” (J Med Chem, 2014).
